From ChEMBL document CHEMBL3596131, “Discovery of a novel trans-1,4-dioxycyclohexane GPR119 agonist series” (Bioorg Med Chem Lett, 2015)
Calls of active or inactive are those of the source. The rule behind the calls is not given here.

Assays:
[1] = Half life in human liver microsomes; type: ADME
[2] = Clearance in Sprague-Dawley rat at 2 mg/kg, iv and po; type: ADME, organism-based; conditions: in vivo
In short: (§1)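 Male Sprague-Dawley rats; 2 mg/kg IV and 2 mg/kg PO in 20% hp-β-CD; clearance, Vss, terminal t1/2, Cmax, AUClast and oral bioavailability derived.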

[3] = Plasma protein binding in mouse; type: ADME, organism-based; conditions: read-out: PPB (converted)
[4] = biological target: T1, Glucose-dependent insulinotropic receptor (Mus musculus, UniProt Q7TQP3); experiment: Agonist activity at mouse GPR119 by HTRF cAMP assay; type: functional
T1 sequence (Q7TQP3 whole entry): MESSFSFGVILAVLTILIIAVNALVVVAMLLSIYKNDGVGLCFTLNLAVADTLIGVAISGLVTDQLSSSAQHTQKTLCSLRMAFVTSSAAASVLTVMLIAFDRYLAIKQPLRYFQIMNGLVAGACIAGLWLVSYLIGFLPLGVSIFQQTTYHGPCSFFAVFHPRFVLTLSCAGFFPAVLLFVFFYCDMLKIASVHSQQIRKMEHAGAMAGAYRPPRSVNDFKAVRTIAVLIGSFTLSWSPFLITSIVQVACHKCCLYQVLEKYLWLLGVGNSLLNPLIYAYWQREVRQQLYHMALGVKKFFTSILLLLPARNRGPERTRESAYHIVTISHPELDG

[5] = Cmax in Sprague-Dawley rat at 2 mg/kg, iv and po; type: ADME, organism-based; conditions: in vivo; in short: as §1
Rattus norvegicus [6] = experiment: Antidiabetic activity in Zucker diabetic fatty rat assessed as decrease in HbA1C level at 1 mg/kg, qd administered over 4 weeks measured on day 28 post last dose relative to vehicle-treated control; type: functional; parameters: scale not given: the % may be the effect or the level left
In short: (§2)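 Chronic study in ZDF rats: once-daily dosing at 1, 3 or 10 mg/kg for 4 weeks, vehicle 0.5% methylcellulose; fed glucose and body weight tracked at dosing times, HbA1c measured on day 28 relative to vehicle.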

Rattus norvegicus [7] = experiment: Antidiabetic activity in Zucker diabetic fatty rat assessed as suppression of plasma glucose AUC at 10 mg/kg administered 60 mins prior to glucose challenge by OGTT relative to vehicle-treated control; type: functional
Cytochrome P450 2D6 = Cytochrome P450 2D6 (Homo sapiens, UniProt P10635); experiment: Inhibition of CYP2D6 in human liver microsomes; type: ADME
Cytochrome P450 2D6, sequence (P10635 whole entry): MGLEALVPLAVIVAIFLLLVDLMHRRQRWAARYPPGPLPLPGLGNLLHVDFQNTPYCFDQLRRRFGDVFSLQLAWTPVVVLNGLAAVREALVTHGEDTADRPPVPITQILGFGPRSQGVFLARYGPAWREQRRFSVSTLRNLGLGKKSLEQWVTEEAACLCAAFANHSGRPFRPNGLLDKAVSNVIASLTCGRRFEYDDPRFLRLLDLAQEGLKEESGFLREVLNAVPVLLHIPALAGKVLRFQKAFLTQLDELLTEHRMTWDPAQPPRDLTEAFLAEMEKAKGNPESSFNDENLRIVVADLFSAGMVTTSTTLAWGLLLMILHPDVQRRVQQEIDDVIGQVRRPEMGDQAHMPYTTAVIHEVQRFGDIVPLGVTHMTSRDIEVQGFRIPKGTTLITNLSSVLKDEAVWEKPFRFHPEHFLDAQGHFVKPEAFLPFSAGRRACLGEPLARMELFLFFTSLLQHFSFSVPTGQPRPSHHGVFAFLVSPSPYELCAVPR

[8] = biological target: T2, Glucose-dependent insulinotropic receptor (Rattus norvegicus) (UniProt Q7TQN8); experiment: Agonist activity at rat GPR119 by HTRF cAMP assay relative to AR231453; type: functional
T2 sequence (whole entry): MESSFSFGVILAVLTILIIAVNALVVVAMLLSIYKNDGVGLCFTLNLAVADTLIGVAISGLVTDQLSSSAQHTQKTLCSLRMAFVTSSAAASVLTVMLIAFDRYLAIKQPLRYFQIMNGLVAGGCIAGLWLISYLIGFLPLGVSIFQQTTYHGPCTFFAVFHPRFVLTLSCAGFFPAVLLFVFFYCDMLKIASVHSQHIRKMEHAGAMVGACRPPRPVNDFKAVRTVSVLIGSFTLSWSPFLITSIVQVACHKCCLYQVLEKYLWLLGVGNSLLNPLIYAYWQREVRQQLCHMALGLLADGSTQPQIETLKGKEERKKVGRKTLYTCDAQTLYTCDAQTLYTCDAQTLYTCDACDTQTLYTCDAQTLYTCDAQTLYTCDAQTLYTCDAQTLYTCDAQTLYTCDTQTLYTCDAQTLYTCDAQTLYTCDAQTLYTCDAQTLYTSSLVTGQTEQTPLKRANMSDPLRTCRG

[9] = Plasma concentration in Sprague-Dawley rat at 2 mg/kg, po measured at 2 hrs; type: ADME, organism-based
In short: (§3)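 Abbreviated CNS study in male SD rats given 2 mg/kg orally in 20% hp-β-CD; brain (ng/g) and plasma (ng/mL) levels sampled at 2 h post-dose, brain/plasma ratio calculated.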

[10] = Volume of distribution at steady state in Sprague-Dawley rat at 2 mg/kg, iv and po; type: ADME, organism-based; conditions: in vivo, read-out: Vdss
In short: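 Male Sprague-Dawley rats received 2 mg/kg intravenously or 2 mg/kg orally in 20% hydroxypropyl-β-cyclodextrin. Steady-state volume of distribution was taken from the plasma pharmacokinetic profile and reported in L/kg.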

[11] = Agonist activity at monkey GPR119 by HTRF cAMP assay; parameters: species or system Macaca mulatta
Rattus norvegicus [12] = experiment: Antidiabetic activity in Zucker diabetic fatty rat assessed as decrease in HbA1C level at 3 mg/kg, qd administered over 4 weeks measured on day 28 post last dose relative to vehicle-treated control; type: functional; parameters: scale not given: the % may be the effect or the level left; in short: as §2
[13] = Oral bioavailability in Sprague-Dawley rat at 2 mg/kg; type: ADME, organism-based; conditions: in vivo; in short: as §1
Mus musculus = experiment: In vivo activation of GPR119 in normoglycemic 129SVE mouse assessed as increase in GIP level in plasma at 3 to 30 mg/kg, po measured after 45 mins relative to vehicle-treated control; type: functional, organism-based
In short: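 Normoglycemic male 129SVE mice dosed orally (3 and 30 mg/kg); plasma GIP measured 45 min after dosing versus vehicle-treated controls; AR231453 at 30 mg/kg as reference agonist.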

HepG2 = experiment: Cytotoxicity against human HepG2 cells; type: cell-based
Cytochrome P450 3A4 = Cytochrome P450 3A4 (Homo sapiens, UniProt P08684); experiment: Inhibition of CYP3A4 in human liver microsomes; type: ADME
Cytochrome P450 3A4, sequence (P08684 whole entry): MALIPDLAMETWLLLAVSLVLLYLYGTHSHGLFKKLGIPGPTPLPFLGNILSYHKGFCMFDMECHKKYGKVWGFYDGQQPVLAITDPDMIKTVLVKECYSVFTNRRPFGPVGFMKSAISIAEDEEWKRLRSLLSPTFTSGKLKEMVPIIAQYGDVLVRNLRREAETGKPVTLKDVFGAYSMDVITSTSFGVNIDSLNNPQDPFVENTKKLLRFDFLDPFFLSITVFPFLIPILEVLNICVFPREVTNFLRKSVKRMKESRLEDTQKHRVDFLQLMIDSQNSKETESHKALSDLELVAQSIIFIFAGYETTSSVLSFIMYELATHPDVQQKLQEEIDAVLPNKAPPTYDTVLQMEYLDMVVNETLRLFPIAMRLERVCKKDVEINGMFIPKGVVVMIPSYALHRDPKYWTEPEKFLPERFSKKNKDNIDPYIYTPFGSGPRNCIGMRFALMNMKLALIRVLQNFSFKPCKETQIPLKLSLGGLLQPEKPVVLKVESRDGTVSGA

Rattus norvegicus [14] = experiment: Antidiabetic activity in Zucker diabetic fatty rat assessed as fed glucose lowering effect at 1 to 10 mg/kg, qd administered over 4 weeks measured after 2 weeks of treatment; type: functional, organism-based; in short: as §2
[15] = biological target: Voltage-gated inwardly rectifying potassium channel KCNH2 (Homo sapiens, UniProt Q12809); experiment: Inhibition of human ERG by patch clamp assay
Voltage-gated inwardly rectifying potassium channel KCNH2, sequence (Q12809 whole entry): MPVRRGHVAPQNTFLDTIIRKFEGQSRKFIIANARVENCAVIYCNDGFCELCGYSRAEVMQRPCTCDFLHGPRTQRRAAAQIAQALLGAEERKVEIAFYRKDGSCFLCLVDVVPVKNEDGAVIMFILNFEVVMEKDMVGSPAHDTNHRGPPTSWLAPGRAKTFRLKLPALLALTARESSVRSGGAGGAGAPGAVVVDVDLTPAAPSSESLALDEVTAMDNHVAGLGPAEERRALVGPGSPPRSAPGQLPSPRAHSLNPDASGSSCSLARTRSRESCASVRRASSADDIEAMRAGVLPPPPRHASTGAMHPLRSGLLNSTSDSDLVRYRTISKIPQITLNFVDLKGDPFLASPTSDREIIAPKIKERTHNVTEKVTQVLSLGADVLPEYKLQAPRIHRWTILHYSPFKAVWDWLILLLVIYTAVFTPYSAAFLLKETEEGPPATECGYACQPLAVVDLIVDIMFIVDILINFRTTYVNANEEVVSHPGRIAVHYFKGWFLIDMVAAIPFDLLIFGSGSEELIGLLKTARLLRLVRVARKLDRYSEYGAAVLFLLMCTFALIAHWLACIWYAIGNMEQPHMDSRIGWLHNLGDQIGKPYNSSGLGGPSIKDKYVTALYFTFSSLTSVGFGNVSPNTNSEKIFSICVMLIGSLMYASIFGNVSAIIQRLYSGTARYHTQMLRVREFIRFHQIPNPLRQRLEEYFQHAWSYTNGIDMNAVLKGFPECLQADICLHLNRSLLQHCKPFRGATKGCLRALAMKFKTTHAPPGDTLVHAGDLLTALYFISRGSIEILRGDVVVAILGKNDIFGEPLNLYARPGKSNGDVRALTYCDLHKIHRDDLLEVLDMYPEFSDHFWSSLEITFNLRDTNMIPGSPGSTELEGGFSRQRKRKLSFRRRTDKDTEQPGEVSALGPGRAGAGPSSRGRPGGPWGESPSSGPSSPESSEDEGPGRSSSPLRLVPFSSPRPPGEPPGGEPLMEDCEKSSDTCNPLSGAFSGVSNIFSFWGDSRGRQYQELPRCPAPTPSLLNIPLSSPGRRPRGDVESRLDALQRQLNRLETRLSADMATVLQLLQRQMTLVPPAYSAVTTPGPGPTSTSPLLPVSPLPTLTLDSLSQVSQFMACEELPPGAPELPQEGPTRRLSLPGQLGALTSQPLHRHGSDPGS

Macaca mulatta = species on record: Macaca mulatta; experiment: Agonist activity at monkey GPR119 by HTRF cAMP assay relative to AR231453
Rattus norvegicus [16] = experiment: Antidiabetic activity in Zucker diabetic fatty rat assessed as suppression of plasma glucose AUC administered 60 mins prior to glucose challenge by OGTT; type: functional, organism-based
Cytochrome P450 2C19 = Cytochrome P450 2C19 (Homo sapiens, UniProt P33261); experiment: Inhibition of CYP2C19 in human liver microsomes; type: ADME
Cytochrome P450 2C19, sequence (P33261 whole entry): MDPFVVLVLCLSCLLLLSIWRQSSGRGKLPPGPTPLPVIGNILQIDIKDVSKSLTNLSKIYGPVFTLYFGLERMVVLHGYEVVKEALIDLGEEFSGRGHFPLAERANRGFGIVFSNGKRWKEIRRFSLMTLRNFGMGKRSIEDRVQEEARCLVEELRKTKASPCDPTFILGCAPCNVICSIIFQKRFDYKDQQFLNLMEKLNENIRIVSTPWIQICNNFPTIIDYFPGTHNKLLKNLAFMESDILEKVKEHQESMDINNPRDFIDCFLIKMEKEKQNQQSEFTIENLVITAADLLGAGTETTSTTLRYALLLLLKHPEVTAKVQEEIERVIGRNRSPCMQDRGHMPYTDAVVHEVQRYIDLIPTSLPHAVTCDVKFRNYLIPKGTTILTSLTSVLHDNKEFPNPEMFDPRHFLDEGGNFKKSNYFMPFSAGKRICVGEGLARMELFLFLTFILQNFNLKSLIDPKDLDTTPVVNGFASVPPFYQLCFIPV

[17] = AUClast in Sprague-Dawley rat at 2 mg/kg, iv and po; type: ADME, organism-based; conditions: in vivo; in short: as §1
[18] = Ratio of drug level in brain to plasma in Sprague-Dawley rat at 2 mg/kg, po measured at 2 hrs; type: ADME, organism-based; conditions: read-out: BPR; in short: as §3
[19] = Half life in human hepatocytes; type: ADME, cell-based, Hepatocyte
[20] = biological target: T3, Uncharacterized protein (Canis lupus familiaris) (UniProt A0A8C0THM6); experiment: Agonist activity at canine GPR119 by HTRF cAMP assay relative to AR231453
T3 sequence (whole entry): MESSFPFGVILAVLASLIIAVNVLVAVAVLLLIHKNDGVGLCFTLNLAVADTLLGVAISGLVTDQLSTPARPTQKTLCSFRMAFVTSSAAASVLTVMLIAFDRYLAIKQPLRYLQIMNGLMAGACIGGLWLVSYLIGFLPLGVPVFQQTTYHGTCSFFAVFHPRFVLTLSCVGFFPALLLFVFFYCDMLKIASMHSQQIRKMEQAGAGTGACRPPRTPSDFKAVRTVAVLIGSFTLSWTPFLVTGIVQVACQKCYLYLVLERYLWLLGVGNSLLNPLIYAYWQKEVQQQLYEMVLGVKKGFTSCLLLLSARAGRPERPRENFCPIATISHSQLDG

half-life [1]: > 1 h
clearance [2]: 6.67 mL/min/kg
fraction unbound [3]: 0.065
EC50 [4]: 20.5 nM
Cmax [5]: 770 ng/mL
INH (Cytochrome P450 2D6): > 50 µM
Emax [8]: 120%
concentration at 2 h [9]: 841 ng/mL
Vd [10]: 2.94 L/kg
EC50 [11]: 3.4 nM
bioavailability [13]: 100%
INH (Cytochrome P450 3A4): > 50 µM
Emax (Macaca mulatta): 73%
INH (Cytochrome P450 2C19): 23.4 µM
AUC(0-t) [17]: 5210 ng·h/mL
Kp at 2 h [18]: 0.98
half-life [19]: > 2 h
Emax [20]: 144%
Structure (SMILES): C[C@@H](OC(=O)N1CCC(O[C@H]2CC[C@H](Oc3cnc(S(C)(=O)=O)cn3)CC2)CC1)C(F)(F)F
Activity (Rattus norvegicus [6]): 1.63%
Activity (Rattus norvegicus [7]): 58%
Activity (Rattus norvegicus [12]): 1.85%
Activity (Mus musculus): Active
Activity (HepG2): Non-toxic
Activity (Rattus norvegicus [14]): Active
IC50 [15]: > 30000 nM
Activity (Rattus norvegicus [16]): Dose-dependent effect
